From ChEMBL document CHEMBL1909548, “Ligustrazine derivatives. Part 5: design, synthesis and biological evaluation of novel ligustrazinyloxy-cinnamic acid derivatives as potent cardiovascular agents” (Eur J Med Chem, 2011)

Assays:
[1] = Antiplatelet activity in rabbit platelet rich plasma assessed as inhibition rate of ADP-induced platelet aggregation at 200 uM after 5 mins by aggregometry; assay type: functional; details: Oryctolagus cuniculus
In short: (§1)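 Rabbit platelet-rich plasma obtained by centrifuging blood at 1000 rpm for 5 min. Platelet-poor plasma (3000 rpm, 15 min) served as the reference. Platelets were adjusted to 3×10¹¹/L. PRP was mixed with compound at final levels 400, 200, 100 or 50 and incubated at 37 °C for 5 min before aggregation was read. IC50 was derived by linear regression.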

[2] = Antiplatelet activity in rabbit platelet rich plasma assessed as inhibition rate of ADP-induced platelet aggregation at 100 uM after 5 mins by aggregometry; assay type: functional; details: Oryctolagus cuniculus; in short: as §1
[3] = Antiplatelet activity in rabbit platelet rich plasma assessed as inhibition rate of ADP-induced platelet aggregation at 50 uM after 5 mins by aggregometry; assay type: functional; details: Oryctolagus cuniculus; in short: as §1
[4] = Antiplatelet activity in rabbit platelet rich plasma assessed as inhibition of ADP-induced platelet aggregation after 5 mins by aggregometry; assay type: functional; details: Oryctolagus cuniculus; in short: as §1
ECV-304 [5] = test: Protection against H2O2-induced toxicity in human ECV304 cells assessed as proliferation rate at 50 uM pretreated for 24 hrs before H2O2 challenge measured after 12 hrs by MTT assay; assay type: functional; details: read-out: Activity
In short: (§2)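 ECV-304 cells were seeded at 6×10³/well and grown to confluence. Cells were pretreated 24 h with compound in DMSO (final ≤0.05%), then given H2O2 (150) for 12 h at 37 °C, 5% CO2. MTT (5 mg/mL) was added for 4 h, formazan dissolved in DMSO, and A570 read. Proliferation rate = [OD(compd)−OD(H2O2)]/[OD(control)−OD(H2O2)]×100%. EC50 was calculated from proliferation rates by formula.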

ECV-304 [6] = test: Protection against H2O2-induced toxicity in human ECV304 cells assessed as proliferation rate at 25 uM pretreated for 24 hrs before H2O2 challenge measured after 12 hrs by MTT assay; assay type: functional; details: read-out: Activity; in short: as §2
ECV-304 [7] = test: Protection against H2O2-induced toxicity in human ECV304 cells assessed as proliferation rate at 12.5 uM pretreated for 24 hrs before H2O2 challenge measured after 12 hrs by MTT assay; assay type: functional; details: read-out: Activity; in short: as §2
ECV-304 [8] = test: Protection against H2O2-induced toxicity in human ECV304 cells assessed as proliferation rate pretreated for 24 hrs before H2O2 challenge measured after 12 hrs by MTT assay; assay type: functional, cell-based; in short: as §2
[9] = Antiplatelet activity in rabbit platelet rich plasma assessed as inhibition rate of ADP-induced platelet aggregation at 400 uM after 5 mins by aggregometry; assay type: functional; details: Oryctolagus cuniculus; in short: as §1
ECV-304 [10] = test: Protection against H2O2-induced toxicity in human ECV304 cells assessed as proliferation rate at 100 uM pretreated for 24 hrs before H2O2 challenge measured after 12 hrs by MTT assay; assay type: functional; details: read-out: Activity; in short: as §2
ECV-304 [11] = test: Ratio of Ligustrazine EC50 to compound EC50 for protection against H2O2-induced toxicity in human ECV304 cells pretreated for 24 hrs before H2O2 challenge measured after 12 hrs by MTT assay

Row | SMILES | inhibition at 200 µM [1] | inhibition at 100 µM [2] | inhibition at 50 µM [3] | IC50 [4] | growth at 50 µM (ECV-304 [5]) | growth at 25 µM (ECV-304 [6]) | growth at 12.5 µM (ECV-304 [7]) | EC50 (ECV-304 [8]) | inhibition at 400 µM [9] | growth at 100 µM (ECV-304 [10]) | EC50 ratio (TMP/compound) (ECV-304 [11])
1 | CCOC(=O)/C=C/c1cc(Br)cc(Br)c1OCc1nc(C)c(C)nc1C | 15.8% | 13.5% | 9.8% | > 2000 µM | 73.9% | -6.88% | -25.7% | 1.59 mM | 16.1% |  | 
2 | CCOC(=O)/C=C/c1cc(Cl)ccc1OCc1nc(C)c(C)nc1C | 14.5% | 11.3% | 7.66% | > 2000 µM | -186% | -94.4% | -0.46% | 16.9 mM | 18.7% |  | 
3 | CCOC(=O)/C=C/c1ccc(OCc2nc(C)c(C)nc2C)cc1 | 15.5% | 11.9% | 9.8% | > 2000 µM | -6.36% | -10.8% | -1.79% | 0.206 mM | 22.7% | -7.56% | 
4 | CCOC(=O)/C=C/c1cc(OC)c(OCc2nc(C)c(C)nc2C)c(OC)c1 | 38.5% | 35% | 31% | 631 µM | -94.2% | -81.9% | -31.1% | 2.31 mM | 48.1% | -180% | 
5 | CCOC(=O)/C=C/c1ccc(OCc2nc(C)c(C)nc2C)c(OC)c1 | 40.2% | 36.9% | 26.2% | 449 µM | 50.9% | 43.5% | 29.5% | 0.109 mM | 49.5% | 70.2% | 
6 | COc1cc(/C=C/C(=O)O)cc(OC)c1OCc1nc(C)c(C)nc1C | 47.3% | 41% | 33% | 182 µM | -95.9% | -33.8% | -74.6% | 3.53 mM | 64.3% | -132% | 
7 | CCOC(=O)/C=C/c1cc(Br)c(OCc2nc(C)c(C)nc2C)c(Br)c1 | 16.3% | 10.7% | 6.77% | > 2000 µM | 66.1% | 57% | -130% | 1.97 mM | 20.7% |  | 
8 | CCOC(=O)/C=C/c1cccc(OC)c1OCc1nc(C)c(C)nc1C | 12.5% | 10.5% | 6.97% | > 2000 µM | 16.6% | 58.7% | -92.5% | 3.04 mM | 28.1% |  | 
9 | O=C(O)/C=C/c1ccc(Cn2ccnc2)cc1 [OZAGREL] | 45.4% | 27.3% | 23.3% | 360 µM |  |  |  |  | 55.3% |  | 
10 | Cc1nc(C)c(COc2ccc(/C=C/C(=O)O)cc2)nc1C | 29% | 13.4% | 18.8% | 1400 µM | 90.4% | 2.01% | -55% | 0.086 mM | 27.6% | 46.6% | 
11 | COc1cccc(/C=C/C(=O)O)c1OCc1nc(C)c(C)nc1C | 28.4% | 26.1% | 8.97% | 522 µM | 50.3% | -0.71% | -164% | 3.59 mM | 47.6% |  | 
12 | Cc1nc(C)c(C)nc1C [LIGUSTRAZINE] |  |  |  |  | 22.1% | 12.7% | 10.4% | 0.6 mM |  | 42.8% | 
13 | Cc1nc(C)c(COc2c(Br)cc(Br)cc2/C=C/C(=O)O)nc1C | 33.1% | 20% | 18.1% | 1310 µM | 48.5% | 4.21% | -22.3% | 0.155 mM | 37.4% | -24.8% | 
14 | CCOC(=O)/C=C/c1ccccc1OCc1nc(C)c(C)nc1C | 33.4% | 30.1% | 16.4% | 502 µM | 327% | -109% | -1.24% | 1.54 mM | 48.1% |  | 
15 | Cc1nc(C)c(COc2ccccc2/C=C/C(=O)O)nc1C | 70.2% | 62.3% | 46.1% | 54 µM | 237% | 370% | 183% | 0.499 mM | 76.8% | -34.6% | 
16 | CCOC(=O)/C=C/c1cccc(OCc2nc(C)c(C)nc2C)c1 | 34.8% | 29.4% | 14.5% | 628 µM | 278% | -180% | -1.52% | 4.33 mM | 43% |  | 
17 | Cc1nc(C)c(COc2ccc(Cl)cc2/C=C/C(=O)O)nc1C | 45.6% | 38.4% | 24.7% | 1050 µM | -153% | -44% | -98.3% | 9.3 mM | 67% |  | 
18 | CCOC(=O)/C=C/c1ccc(OCc2nc(C)c(C)nc2C)c(O)c1 | 25.7% | 23% | 13.9% | 1380 µM | 10.3% | -8.45% | -18.7% | 0.139 mM | 41.8% | 37.3% | 
19 | Cc1nc(C)c(COc2c(Br)cc(/C=C/C(=O)O)cc2Br)nc1C | 38.6% | 62.8% | 5.3% | 1290 µM | -113% | -104% | -83.8% | 3.28 mM | 55.4% | -85.8% | 
20 | Cc1nc(C)c(COc2ccc(/C=C/C(=O)O)cc2O)nc1C | 60% | 11.8% | 3.46% | 176 µM | 157% | 131% | 15.3% | 0.046 mM | 87% | 170% | 
21 | COc1cc(/C=C/C(=O)O)ccc1OCc1nc(C)c(C)nc1C | 51.9% | 47% | 17.5% | 157 µM | -17.8% | -22.4% | -12.5% | 0.295 mM | 73.2% | -19.6% | 
22 | Cc1nc(C)c(COc2cccc(/C=C/C(=O)O)c2)nc1C | 57.2% | 46.6% | 30% | 161 µM | 473% | 378% | 306% | 0.02 mM | 60.8% | 175% | 30
